Measured values reported in the EternaBench riboswitch data.

Tested on: MS2 coat protein
Test: apparent Kd, MS2 coat protein; higher = weaker binding; RNA-MaP array; FMN 200 µM where present
Outline: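 Green signal was scaled to red-channel RNA signal and control-cluster median Fmax, and the apparent Kd was taken as the median of filtered per-cluster binding-curve fits. The binding series used SNAP-549-labelled MS2 coat protein from 0.7 or 1.5 nM, doubling to 3 µM, on designs transcribed by stalled E. coli RNA polymerase on Illumina sequencing-chip clusters. Each series ran without and then with constant ligand in 100 mM Tris-HCl pH 7.5, 80 mM KCl, 4 mM MgCl2, BSA, DTT, yeast tRNA and Tween-20.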

[1] = designed as: OFF switch for flavin mononucleotide, no ligand
[2] = ligand present: flavin mononucleotide, designed as: OFF switch for flavin mononucleotide
[3] = designed as: ON switch for flavin mononucleotide, no ligand
[4] = ligand present: flavin mononucleotide, designed as: ON switch for flavin mononucleotide

## GCUAGAGCAGGAUAUCUAGAUCCACACAUGAGGAUCACCCAUGUACAGUCGAAAGACUGAAGAGAAGGGCUCUAGC
[1]
  apparent Kd: 69.7 nM
[2]
  apparent Kd: 92.7 nM

## GUCGUGUUAGGAUAUGGCAACGGCGGCGAAAGUUGUUGUUGUUAGAAGGAACAUGAGGAUCACCCAUGUAUGAC
[1]
  apparent Kd: 37.7 nM
[2]
  apparent Kd: 113 nM

## UCACGGGACUAAGGAUAUACAUGAACUAUUAUUGUAGAAGGUAGAAUGUUAGCUUAUACACUAAACAUGAGGAUCACCCAUGUA
[1]
  apparent Kd: 36.5 nM
[2]
  apparent Kd: 32.8 nM

## CUAUGAACGAUAGGAUAUACUGAGGUUGAGUGGGUAGAAGGAUCGAUAGUGUAGAAGACAUGAGGAUCACCCAUGUUAUGGAUU
[3]
  apparent Kd: 505 nM
[4]
  apparent Kd: 318 nM

## ACCAUUUACUAGUUUUCUAUACAUGAGGAUCACCCAUGUUUUGAGGAUAUCAGCGUGAAACACGCUGAGAAGGCAAAACAUUCG
[1]
  apparent Kd: 181 nM
[2]
  apparent Kd: 342 nM

## GGAUUACAUGAGGAUCACCCAUGUGAGGAUAUCGAUGUCCUGUCUUUCGUGCGGGACUCGAGAAGGCACUUGGA
[1]
  apparent Kd: 45.2 nM
[2]
  apparent Kd: 141 nM

## GGACAUGUCGUCUACAUGAGGAUCACCCAUGUCGAUAGACAUGAGGAUAUCGAUACAAAUUGUAUCGAGAAGGCAUGCAUGUCC
[3]
  apparent Kd: 44.9 nM
[4]
  apparent Kd: 23 nM

## AUAUCUCCCGAGAAGGACGUACCACAUGUUGAUCACCGAUAUAAGGAACGUAGGAUAUUGGACAUGAGGAUCACCCAUGUGGAU
[3]
  apparent Kd: 391 nM
[4]
  apparent Kd: 23.6 nM

## CUUUAGUGAGGAUAUGUGGCUUCGAUCGUGAGAUCGAGGCUACAGAAGGCACAUGAGGAUCACCCAUGUUCCUU
[1]
  apparent Kd: 14.5 nM
[2]
  apparent Kd: 32.9 nM

## CGCUAGCGAAUAGUAAUAAAAGUACAGGAUAUGUUACAUGAGGAUCACCCAUGUAUUGGGUAAGAACAGAAGGGUACGCUAGCG
[1]
  apparent Kd: 136 nM
[2]
  apparent Kd: 97.8 nM

## GGAUAGGACAGAGGAUAUACCGAUAGGAUCUACUAUCGAAUAAUCCUCACAUGAGGAUCACCCAUGUAGAAGGCUGUCCUAUCG
[1]
  apparent Kd: 21.3 nM
[2]
  apparent Kd: 143 nM

## GGCGGAGACGUUAACAUGAGGAUCACCCAUGUCGAAGGAGAUGAGGAUAUCGUAUACGAUGUAUAUGAGAAGGCAUGGUCUGCC
[3]
  apparent Kd: 32.8 nM
[4]
  apparent Kd: 11.3 nM

## UGGGCCUCGUGAGGAUAUACAUGAGGAUCACCCAUGUAAUAAAGUGAACGGAGGAAACUCCGAAUGUAGAAGGCACGAGGCUCA
[1]
  apparent Kd: 19.5 nM
[2]
  apparent Kd: 147 nM

## GGAGAGCAAGGAUAUACAUGAGGAUCACCCAUGUACGGUCAUUUGGGCAUGUCUGUAAGUAGAAGGUGUUUUGG
[1]
  apparent Kd: 45.2 nM
[2]
  apparent Kd: 58.5 nM

## UUACUCAUGUAAGGAUAUGCAGCCGAAACGGCUGCAGAAGGUACUAAAAUACAUGAGGAUCACCCAUGUCUUUUUAUUUUAGAC
[3]
  apparent Kd: 197 nM
[4]
  apparent Kd: 129 nM

## AACCAGUUGGUAGGAUAUGGUACAGUACCCGUACCAGAAGGACCAACAUGAGGAUCACCCAUGUUGGAAAGUCAACAUUAAUGA
[1]
  apparent Kd: 6.51 nM
[2]
  apparent Kd: 14 nM

## UAAACGUUCUAGAAGGUGCUUUUGUUAAACAAGCAAGGAUAUAGACAUGAGGAUCACCCAUGUCUUUGUGACAUCGACAUACUU
[1]
  apparent Kd: 8.44 nM
[2]
  apparent Kd: 11.2 nM

## UGUCGGAGCAGAGGAUAUUACAUGAGGAUCACCCAUGUAUGAACCAAUAGCUGGAAACAGCAAUGUAAGAAGGCUGCUCCGAUA
[1]
  apparent Kd: 11.8 nM
[2]
  apparent Kd: 166 nM

## AUGGUGUGAUAGGAUAUUGCUGGGUCAACCUUUUAAGAAGGGUCUACAUGAGGAUCACCCAUGUGGGUGUCCCU
[1]
  apparent Kd: 65.3 nM
[2]
  apparent Kd: 60.2 nM

## GCUUUCGCAUGAGGAUAUGCUCGAGUUUAGAGAGCAGAAGGCAUGUCAUAAGACAUGAGGAUCACCCAUGUAGUUAAAAUUGCA
[3]
  apparent Kd: 164 nM
[4]
  apparent Kd: 10.7 nM

## GUUUAGUGAGGAUAUGUGGCUUCGAUCGUGAGAUCGAGGCUACAGAAGGCACAUGAGGAUCACCCAUGUUCCUG
[1]
  apparent Kd: 16 nM
[2]
  apparent Kd: 64.3 nM

## GUUCUUCCUGUGAGGAUAUCCAUGUGUCGGUUUGUGGAGAAGGUACAUGAGGAUCACCCAUGUCACCCGCGUUU
[1]
  apparent Kd: 14.8 nM
[2]
  apparent Kd: 16.3 nM

## CUGUUUUUCGCAGGAUAUGCUCCUCCUUUAUUUGCAGAAGGGCGUUAAACAUGAGGAUCACCCAUGUAUGGUAAUGACUUUUUC
[1]
  apparent Kd: 20.6 nM
[2]
  apparent Kd: 67.8 nM

## ACAUGAGGAUCACCCAUGUACAUGGGUAUUAUUGUUUGUUACUAGGAUAUGUAUUUGAAUUUACAACAGAAGGAGUAUUAAUGU
[1]
  apparent Kd: 1160 nM
[2]
  apparent Kd: 632 nM

## AAUAUAAGAGCUGGAAAUACUCAAACAUGAGGAUCACCCAUGUAGGAUAUCAGCACGAUAAGUGCUGAGAAGGACAUCCAGCUC
[1]
  apparent Kd: 15 nM
[2]
  apparent Kd: 15.4 nM

## GUGUAGAUAGGAUAUGCAAGAGUCUAGCGAAGCUAGAUUCUACAUGAGGAUCACCCAUGUAGAAGGGUCUACAC
[1]
  apparent Kd: 18.3 nM
[2]
  apparent Kd: 16.1 nM

## ACUAUAUAUGAGAAGGUGAAGUGGAAACAUGAGGAUCACCCAUGUAAUACGAAGCGUAUUUUUAUCAAGGAUAUCAUAUAUAGA
[3]
  apparent Kd: 10.2 nM
[4]
  apparent Kd: 8.02 nM

## GCACGGUAAGUGAGGAUAUACCUCUGGAUACAGAGGUAGAAGGCACAUGAGGAUCACCCAUGUCCAAGCCGUGC
[1]
  apparent Kd: 23.7 nM
[2]
  apparent Kd: 103 nM

## UGACGGAGCAGAGGAUAUACAUGAGGAUCACCCAUGUAAGAUCUCCAGGAAACUGGAGAUCAAAUGUAGAAGGCUGCUCCGUCA
[1]
  apparent Kd: 18.1 nM
[2]
  apparent Kd: 56 nM

## ACGUGUUAUACAGGAUAUGUAUAGGUAUAAUCAUACAGUUAUUAAUUAAUGACAGAAGGGUAAACAUGAGGAUCACCCAUGUCA
[1]
  apparent Kd: 511 nM
[2]
  apparent Kd: 248 nM

## UAAAAUUUACGAGGAUAUCCAAAGGUAGACAUAGGAGAAGGCGUACAUGAGGAUCACCCAUGUACCAAUAAAUGGGUUUCUCAA
[1]
  apparent Kd: 20.8 nM
[2]
  apparent Kd: 57.8 nM

## CUCUUGGCAGGAUAUGCUCUCUUAGACAUGAGGAUCACCCAUGUGCUCAUUCCUUCUUUUGCAGAAGGGCCUUAAC
[1]
  apparent Kd: 71.4 nM
[2]
  apparent Kd: 52.3 nM

## UACAUGAGGAUCACCCAUGUUAACAUGGUGUUGUUAUAUCUGAGAAGGGUAAUAUUACAUUAAGUACAGGAUAUCAUUGAUGUU
[1]
  apparent Kd: 208 nM
[2]
  apparent Kd: 46.3 nM

## GUGCUACAGCUGCGCACGAGACAUGAGGAUCACCCAUGUGACAGAAGGGACUUGUUAAAGGUAGGUCAGGAUAUGUCUUAAAAG
[3]
  apparent Kd: 148 nM
[4]
  apparent Kd: 44.2 nM

## CAAUUUAUGUCAGGAUAUACAAUACAAUGAUUAGUAGAAGGGAUUAAUACAUGAGGAUCACCCAUGUCAUGUGUCAUCGUACCC
[1]
  apparent Kd: 28.1 nM
[2]
  apparent Kd: 23.3 nM

## UAAAAGACUAGCAAAUAAGUUCCACAUGAGGAUCACCCAUGUCAGGAUAUGAGCAGCAAAGCUGCUCAGAAGGGAUAGCUAGUC
[1]
  apparent Kd: 6.45 nM
[2]
  apparent Kd: 6.39 nM

## GGUACUAUCACAGGAUAUGCUUUCCUUUGGGAAGCAGAAGGGUGUAACAUGAGGAUCACCCAUGUGGUGCCCGGGCGUGAGCCC
[3]
  apparent Kd: 51.7 nM
[4]
  apparent Kd: 14.8 nM

## UAGUGAUUGCAAGGAUAUGCUUGUGUUUUAUUUUUUUUAAUAUCUAACAUGAGGAUCACCCAUGUGCAGAAGGUGCUUGAUUUG
[3]
  apparent Kd: 47.8 nM
[4]
  apparent Kd: 48.8 nM

## GGUUGUCAUAGUCAUCCUUUCCGUACAUGAGGAUCACCCAUGUAGGAUAUGCUACUCAAAGAGUAGCAGAAGGGCGUGUGUCUU
[1]
  apparent Kd: 17.2 nM
[2]
  apparent Kd: 18.8 nM

## AACGGAAUGUAGAAGGGUGACAUGAGGAUCACCCAUGUUCACAUGCGUAUUAAAGUAUGUGAUCCACAGGAUAUACUGUCCGUG
[3]
  apparent Kd: 957 nM
[4]
  apparent Kd: 92.8 nM

## GAUAAAGGAGUAGGAUAUGCACAUGGUAGGCUUAUCUUUAUGGCGACAUGAGGAUCACCCAUGUUGCAGAAGGGCUUCCCAUUG
[1]
  apparent Kd: 34 nM
[2]
  apparent Kd: 25.9 nM

## UGACGGAGCUGAGGAUAUAUACAUGAGGAUCACCCAUGUAAGCUCCAGGAAACUGGAGCAAAUGUAUAGAAGGCAGCUCCGUCA
[1]
  apparent Kd: 30.3 nM
[2]
  apparent Kd: 48 nM

## CGAUCGUGUAGAGGAUAUGUUAAACAUGAGGAUCACCCAUGUAAGGUAGAAAUUUUUAUUAACAUACAGAAGGCUACACGAUCG
[1]
  apparent Kd: 8.08 nM
[2]
  apparent Kd: 5.66 nM

## GGAUGACAAAGUCAUCCAUAACGAACAUGAGGAUCACCCAUGUAGGAUAUGCUACUCAAAGAGUAGCAGAAGGACAUGUGUCUU
[1]
  apparent Kd: 33.9 nM
[2]
  apparent Kd: 158 nM

## ACCGAAUGAACAUGAGGAUCACCCAUGUACCCGAAAGGGAAUGAGGAUAUCGAUAGCAAAGCUAUCGAGAAGGCAUGGGUCGGU
[3]
  apparent Kd: 573 nM
[4]
  apparent Kd: 169 nM

## AAAGUGUAAGGAUAUGCUGCUCGUCACUUGCGUGAUGAGUAGCAGAAGGUACAUGAGGAUCACCCAUGUAAAAA
[1]
  apparent Kd: 28.8 nM
[2]
  apparent Kd: 38.3 nM

## ACCAAUGCAGGAUAUACAUGAGGAUCACCCAUGUAUAACCUACAUAGGUGAUCCUCAUGUAGAAGGGCAUUGGA
[1]
  apparent Kd: 12.8 nM
[2]
  apparent Kd: 10 nM

## GCAACGCCUGACAUGAGGAUCACCCAUGUUAGAUUGUUAUGUCAGGAUAUAGUCUAGAAACUAGACUAGAAGGGAUAUGUUGCU
[3]
  apparent Kd: 1010 nM
[4]
  apparent Kd: 161 nM

## AGUCAUACAGGAUAUACAUGAGGAUCACCCAUGUUUAUCCUACAUGGGUGAUCCUCAUGUAGAAGGGUAUGACA
[1]
  apparent Kd: 11.2 nM
[2]
  apparent Kd: 9.45 nM

## AUCGACAACAUCAUGGUGGAUCCUGAGGAUAUGAAUAGCUACAUGAGGAUCACCCAUGUCCCGCGUCAGAAGGCAGGUUUGAUC
[3]
  apparent Kd: 400 nM
[4]
  apparent Kd: 41.3 nM

## UUGAUAAGGAGAGGAUAUGGACAUGAGGAUCACCCAUGUACAUGGGAAUAUUUACUGAAUUCUUACUAGAAGGCUUACAUAUUU
[1]
  apparent Kd: 15.7 nM
[2]
  apparent Kd: 13.3 nM

## GGAUCCAACACAGGAUAUGCUGGACCUUGUCCAGCAGAAGGGUGAAGAACAUGAGGAUCACCCAUGUGGAUCCAUAUAUUUAAU
[3]
  apparent Kd: 240 nM
[4]
  apparent Kd: 14.6 nM

## GUGUAGUCAGGAUAUACAUGAGGAUCACCCAUGUGAAUAAGAUAGAAUAAGAUAAAGUGUAGAAGGGAUAGUGU
[1]
  apparent Kd: 29.6 nM
[2]
  apparent Kd: 25.7 nM

## UUUUAAUAAUAGAAGGAGCACUACAUGAGGAUCACCCAUGUGUUAGUAGUUAGGAUAUAUAAUAACAUGAGGAUCACCCAUGUA
[3]
  apparent Kd: 83.6 nM
[4]
  apparent Kd: 40.7 nM

## GUCAGCUCGUGAGGAUAUACAACACUGCUUCGGCAGUGUAUUAAGAUCACAUGAGGAUCACCCAUGUAGAAGGCUCGAGCUGAU
[1]
  apparent Kd: 14.6 nM
[2]
  apparent Kd: 271 nM
